Values after ≈ are worked out from the molar mass of the structure shown.
What was measured:
[1] = Equilibrium solubility of compound in PBS by HPLC analysis; assay type: physicochemical
[2] = Protein binding in rat assessed as as fraction unbound at 5 uM by rapid equilibrium dialysis method; assay type: ADME; details: plasma
[3] = target: Serine/threonine-protein kinase pim-2 (Homo sapiens, UniProt Q9P1W9); test: Inhibition of human PIM2 assessed as remaining enzyme activity at 1 uM by KINOMEscan assay
How it was run: (§1)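 Profiled at 1 μM compound across a scanMAX KINOMEscan panel of 392 nonmutant kinases. Activity is reported as percent-of-control (POC). Panel-wide S(10) and S(1) selectivity scores are the fraction of kinases with POC below 10% and below 1%.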

[4] = target: Mitogen-activated protein kinase 15 (Homo sapiens) (UniProt Q8TD08); test: Inhibition of human MAPK15 assessed as remaining enzyme activity at 1 uM by KINOMEscan assay
How it was run: (§2)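 scanMAX KINOMEscan panel of 392 nonmutant kinases, compound tested at 1 μM. Result expressed as percent of control (POC). S(10) and S(1) scores are the fraction of kinases with POC below 10% and below 1%.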

[5] = target: Casein kinase I isoform gamma-2 (Homo sapiens) (UniProt P78368); test: Inhibition of full-length human CSNK1G2 expressed in bacterial system assessed as remaining enzyme activity at 1 uM by KINOMEscan assay; how it was run: as §2
[6] = target: Casein kinase I isoform epsilon (Homo sapiens) (UniProt P49674); test: Inhibition of full-length human CSNK1E expressed in bacterial system assessed as remaining enzyme activity at 1 uM by KINOMEscan assay; how it was run: as §2
[7] = target: Dual specificity tyrosine-phosphorylation-regulated kinase 1B (Homo sapiens) (UniProt Q9Y463); test: Inhibition of human DYRK1B assessed as remaining enzyme activity at 1 uM by KINOMEscan assay; how it was run: as §2
[8] = target: Serine/threonine-protein kinase PIM (Homo sapiens, UniProt P11309+Q9P1W9+Q86V86); test: Inhibition of Pim1/2 in human KMS-12-BM cells assessed as phosphorylation of full-length BAD protein at Ser-112 incubated for 110 mins by flow cytometric analysis in presence of 20% FBS; assay type: cell-based
How it was run: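 Cell assay in KMS-12-BM, a multiple myeloma line with relatively high endogenous Pim-1/2. Pim-dependent phosphorylation of full-length endogenous BAD at Ser-112 measured.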

[9] = Half life in Sprague-Dawley rat at 2 mg/kg, iv; assay type: ADME, organism-based; details: in vivo
How it was run: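 Pharmacokinetics in male Sprague–Dawley rats. Clearance also expressed as a percentage of liver blood flow. Oral bioavailability determined.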

[10] = target: Casein kinase II subunit alpha (Homo sapiens) (UniProt P68400); test: Inhibition of full-length human CSNK2A2 expressed in mammalian system assessed as remaining enzyme activity at 1 uM by KINOMEscan assay; how it was run: as §2
[11] = target: Dual specificity protein kinase CLK1 (Homo sapiens) (UniProt P49759); test: Inhibition of human CLK1 assessed as remaining enzyme activity at 1 uM by KINOMEscan assay; how it was run: as §2
Mus musculus = test: In vivo inhibition of Pim1/2-mediated BAD protein phosphorylation at Ser-112 in human KMS-12-BM cells xenografted in SCID-beige mouse assessed as pBAD level at 100 mg/kg, po administered as single dose measured after 6 hrs by meso scale discovery assay; assay type: functional; parameters: scale not given: the % may be the effect or the level left
How it was run: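 KMS-12-BM xenograft mice given a single oral dose of 25, 50 or 100 mg/kg. Tumor Ser-112 pBAD measured at time points through 16 h postdose. EC50 obtained by fitting all individual total plasma concentration–pBAD response data. Unbound value derived from mouse plasma fraction unbound.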

[12] = target: Dual specificity tyrosine-phosphorylation-regulated kinase 1A (Homo sapiens) (UniProt Q13627); test: Inhibition of human DYRK1A assessed as remaining enzyme activity at 1 uM by KINOMEscan assay; how it was run: as §2
[13] = target: Serine/threonine-protein kinase pim-1 (Homo sapiens, UniProt P11309); test: Inhibition of human PIM1 assessed as remaining enzyme activity at 1 uM by KINOMEscan assay; how it was run: as §1
[14] = target: Mitogen-activated protein kinase kinase kinase 19 (Homo sapiens) (UniProt Q56UN5); test: Inhibition of human YSK4 assessed as remaining enzyme activity at 1 uM by KINOMEscan assay; how it was run: as §2
[15] = target: Casein kinase I isoform alpha-like (Homo sapiens) (UniProt Q8N752); test: Inhibition of full-length human CSNK1A1L expressed in bacterial system assessed as remaining enzyme activity at 1 uM by KINOMEscan assay; how it was run: as §2
Plasma = test: Free plasma concentration in SCID-beige mouse at 5 uM by LC/MS analysis; assay type: ADME, cell-free

Sequence of Casein kinase I isoform gamma-2 (Homo sapiens) (P78368 whole entry, looked up, canonical isoform): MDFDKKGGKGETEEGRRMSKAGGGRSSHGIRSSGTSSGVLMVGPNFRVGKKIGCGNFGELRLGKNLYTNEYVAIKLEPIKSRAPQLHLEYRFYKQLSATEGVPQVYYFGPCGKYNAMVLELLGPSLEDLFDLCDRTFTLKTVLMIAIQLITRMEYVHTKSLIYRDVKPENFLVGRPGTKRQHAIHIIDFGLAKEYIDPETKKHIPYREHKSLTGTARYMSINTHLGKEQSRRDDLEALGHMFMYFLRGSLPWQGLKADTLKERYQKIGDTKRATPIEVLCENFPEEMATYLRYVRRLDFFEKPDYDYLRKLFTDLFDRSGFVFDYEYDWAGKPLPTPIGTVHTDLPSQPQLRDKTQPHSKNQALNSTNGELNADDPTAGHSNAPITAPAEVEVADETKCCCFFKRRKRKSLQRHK
Sequence of Serine/threonine-protein kinase pim-2 (Q9P1W9 whole entry, looked up): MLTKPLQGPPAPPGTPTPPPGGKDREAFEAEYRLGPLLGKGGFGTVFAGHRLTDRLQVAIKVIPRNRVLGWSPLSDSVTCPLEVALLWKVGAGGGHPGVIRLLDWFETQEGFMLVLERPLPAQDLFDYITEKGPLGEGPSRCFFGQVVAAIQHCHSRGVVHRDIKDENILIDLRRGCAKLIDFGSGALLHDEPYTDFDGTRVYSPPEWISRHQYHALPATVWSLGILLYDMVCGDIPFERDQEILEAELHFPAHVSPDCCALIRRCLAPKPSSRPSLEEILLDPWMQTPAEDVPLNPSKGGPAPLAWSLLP
Sequence of Serine/threonine-protein kinase pim-1 (P11309 whole entry, looked up): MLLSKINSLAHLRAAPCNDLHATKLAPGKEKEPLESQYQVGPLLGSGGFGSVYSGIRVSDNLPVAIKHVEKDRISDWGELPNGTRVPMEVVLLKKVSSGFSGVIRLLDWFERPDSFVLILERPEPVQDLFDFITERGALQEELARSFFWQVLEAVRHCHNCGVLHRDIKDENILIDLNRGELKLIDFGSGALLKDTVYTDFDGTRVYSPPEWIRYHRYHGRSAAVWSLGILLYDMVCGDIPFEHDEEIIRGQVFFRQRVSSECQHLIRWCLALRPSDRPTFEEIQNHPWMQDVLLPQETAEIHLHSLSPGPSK
Sequence of Casein kinase II subunit alpha (Homo sapiens) (P68400 whole entry, looked up): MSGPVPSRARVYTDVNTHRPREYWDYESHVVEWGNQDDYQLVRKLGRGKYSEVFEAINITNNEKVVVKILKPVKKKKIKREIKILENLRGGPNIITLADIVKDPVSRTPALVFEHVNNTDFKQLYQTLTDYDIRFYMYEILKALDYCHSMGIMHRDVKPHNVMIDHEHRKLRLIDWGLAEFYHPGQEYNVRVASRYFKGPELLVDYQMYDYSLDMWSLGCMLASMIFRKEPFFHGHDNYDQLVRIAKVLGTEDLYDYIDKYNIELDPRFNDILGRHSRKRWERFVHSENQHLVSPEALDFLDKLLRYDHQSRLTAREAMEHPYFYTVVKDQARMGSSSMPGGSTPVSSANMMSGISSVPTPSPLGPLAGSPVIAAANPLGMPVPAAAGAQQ
Sequence of Dual specificity tyrosine-phosphorylation-regulated kinase 1B (Homo sapiens) (Q9Y463 whole entry, looked up): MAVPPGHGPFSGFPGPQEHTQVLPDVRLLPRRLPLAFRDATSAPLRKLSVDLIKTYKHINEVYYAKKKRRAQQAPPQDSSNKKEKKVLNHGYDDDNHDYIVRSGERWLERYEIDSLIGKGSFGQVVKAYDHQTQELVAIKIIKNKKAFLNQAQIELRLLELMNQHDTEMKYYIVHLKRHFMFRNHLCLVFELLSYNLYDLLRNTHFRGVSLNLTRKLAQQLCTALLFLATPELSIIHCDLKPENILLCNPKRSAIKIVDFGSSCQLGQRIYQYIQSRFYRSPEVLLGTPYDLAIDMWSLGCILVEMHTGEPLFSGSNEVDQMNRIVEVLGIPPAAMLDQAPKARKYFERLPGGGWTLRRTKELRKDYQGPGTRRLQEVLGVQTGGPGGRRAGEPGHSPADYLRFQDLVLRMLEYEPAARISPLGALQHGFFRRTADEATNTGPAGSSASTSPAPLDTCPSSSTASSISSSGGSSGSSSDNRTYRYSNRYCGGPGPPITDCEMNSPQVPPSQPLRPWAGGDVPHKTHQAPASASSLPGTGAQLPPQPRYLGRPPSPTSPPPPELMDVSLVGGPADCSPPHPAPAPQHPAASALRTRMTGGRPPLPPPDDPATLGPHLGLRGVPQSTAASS
Sequence of Mitogen-activated protein kinase 15 (Homo sapiens) (Q8TD08 whole entry): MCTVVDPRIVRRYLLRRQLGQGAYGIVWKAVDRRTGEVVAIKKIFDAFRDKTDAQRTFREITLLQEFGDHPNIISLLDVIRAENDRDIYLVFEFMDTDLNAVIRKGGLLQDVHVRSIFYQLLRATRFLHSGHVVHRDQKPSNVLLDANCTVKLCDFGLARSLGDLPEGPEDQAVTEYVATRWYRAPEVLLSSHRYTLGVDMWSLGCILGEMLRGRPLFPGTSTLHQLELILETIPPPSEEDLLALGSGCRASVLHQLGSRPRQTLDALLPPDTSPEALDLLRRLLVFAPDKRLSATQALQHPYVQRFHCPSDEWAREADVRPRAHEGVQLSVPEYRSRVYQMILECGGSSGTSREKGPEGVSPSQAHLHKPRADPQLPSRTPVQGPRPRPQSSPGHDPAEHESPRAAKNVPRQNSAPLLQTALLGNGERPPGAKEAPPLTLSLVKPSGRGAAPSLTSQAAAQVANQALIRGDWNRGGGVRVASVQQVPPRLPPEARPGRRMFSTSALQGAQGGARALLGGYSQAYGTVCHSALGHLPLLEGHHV
Sequence of Mitogen-activated protein kinase kinase kinase 19 (Homo sapiens) (Q56UN5 whole entry, canonical isoform): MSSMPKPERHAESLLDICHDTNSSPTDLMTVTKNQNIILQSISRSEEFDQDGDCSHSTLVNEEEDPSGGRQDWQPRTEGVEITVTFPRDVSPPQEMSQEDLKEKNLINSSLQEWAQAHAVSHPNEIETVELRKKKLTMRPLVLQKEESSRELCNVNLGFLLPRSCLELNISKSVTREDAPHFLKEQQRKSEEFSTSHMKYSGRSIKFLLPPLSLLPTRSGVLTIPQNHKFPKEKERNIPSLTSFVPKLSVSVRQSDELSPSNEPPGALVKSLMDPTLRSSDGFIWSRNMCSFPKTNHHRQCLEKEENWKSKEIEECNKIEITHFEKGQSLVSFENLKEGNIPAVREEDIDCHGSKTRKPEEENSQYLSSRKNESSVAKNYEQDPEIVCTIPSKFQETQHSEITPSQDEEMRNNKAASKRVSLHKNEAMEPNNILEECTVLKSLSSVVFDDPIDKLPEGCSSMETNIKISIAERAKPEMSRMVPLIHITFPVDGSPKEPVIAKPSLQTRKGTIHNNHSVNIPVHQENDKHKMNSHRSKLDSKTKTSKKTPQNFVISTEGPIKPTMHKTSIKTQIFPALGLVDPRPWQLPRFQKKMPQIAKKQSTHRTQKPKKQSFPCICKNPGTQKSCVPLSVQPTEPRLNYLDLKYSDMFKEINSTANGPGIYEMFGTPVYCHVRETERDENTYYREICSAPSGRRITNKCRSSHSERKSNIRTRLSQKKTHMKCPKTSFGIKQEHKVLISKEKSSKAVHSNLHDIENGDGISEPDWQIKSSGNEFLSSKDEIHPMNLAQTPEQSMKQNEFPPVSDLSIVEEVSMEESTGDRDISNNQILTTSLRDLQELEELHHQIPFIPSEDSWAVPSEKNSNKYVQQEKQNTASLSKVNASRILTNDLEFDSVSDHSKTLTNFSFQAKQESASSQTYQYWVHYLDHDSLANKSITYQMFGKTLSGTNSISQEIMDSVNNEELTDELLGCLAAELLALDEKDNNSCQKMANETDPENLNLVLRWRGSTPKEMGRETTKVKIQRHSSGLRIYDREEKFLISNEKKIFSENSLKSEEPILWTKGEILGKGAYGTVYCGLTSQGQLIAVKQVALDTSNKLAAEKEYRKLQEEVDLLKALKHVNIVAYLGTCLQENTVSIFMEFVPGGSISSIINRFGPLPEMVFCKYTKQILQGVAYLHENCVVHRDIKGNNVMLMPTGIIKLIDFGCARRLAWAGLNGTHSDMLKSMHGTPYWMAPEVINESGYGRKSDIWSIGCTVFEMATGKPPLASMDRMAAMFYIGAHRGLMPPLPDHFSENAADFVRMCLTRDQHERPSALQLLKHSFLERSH
Sequence of Casein kinase I isoform alpha-like (Homo sapiens) (Q8N752 whole entry, canonical isoform): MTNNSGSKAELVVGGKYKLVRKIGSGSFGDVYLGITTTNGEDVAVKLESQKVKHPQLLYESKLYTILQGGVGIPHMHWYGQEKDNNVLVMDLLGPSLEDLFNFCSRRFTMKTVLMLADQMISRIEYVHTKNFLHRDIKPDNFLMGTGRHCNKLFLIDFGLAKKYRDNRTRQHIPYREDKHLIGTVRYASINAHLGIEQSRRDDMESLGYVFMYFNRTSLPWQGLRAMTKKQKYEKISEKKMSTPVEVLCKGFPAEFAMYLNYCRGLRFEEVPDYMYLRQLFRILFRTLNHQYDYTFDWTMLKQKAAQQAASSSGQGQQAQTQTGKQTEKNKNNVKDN
Sequence of Dual specificity protein kinase CLK1 (Homo sapiens) (P49759 whole entry, looked up): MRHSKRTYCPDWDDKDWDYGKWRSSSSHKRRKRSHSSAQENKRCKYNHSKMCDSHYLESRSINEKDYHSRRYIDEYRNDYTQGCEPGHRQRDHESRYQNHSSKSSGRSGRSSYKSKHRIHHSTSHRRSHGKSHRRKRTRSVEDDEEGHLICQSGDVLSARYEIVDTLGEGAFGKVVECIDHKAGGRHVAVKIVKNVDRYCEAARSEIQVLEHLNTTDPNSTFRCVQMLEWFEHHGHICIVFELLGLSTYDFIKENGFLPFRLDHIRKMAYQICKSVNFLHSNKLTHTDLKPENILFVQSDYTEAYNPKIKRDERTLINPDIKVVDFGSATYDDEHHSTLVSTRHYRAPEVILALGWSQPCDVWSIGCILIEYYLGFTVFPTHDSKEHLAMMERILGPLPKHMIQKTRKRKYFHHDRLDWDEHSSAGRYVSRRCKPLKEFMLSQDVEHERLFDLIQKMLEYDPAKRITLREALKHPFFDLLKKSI

- solubility thermodynamic [1]: 40 µM (≈ 14.4 µg/mL)
- fraction unbound at 5 µM [2]: 0.007
- Activity [3]: < 10%
- Activity [5]: < 10%
- Activity [6]: < 10%
- Activity [7]: < 10%
- IC50 [8]: 25 nM
- half-life [9]: 4 h
- Activity [10]: < 10%
- Activity [11]: < 10%
- Activity [12]: < 10%
- Activity [13]: < 10%
- Activity [14]: < 10%
- Activity [15]: < 10%
- Cp(f) (Plasma): 30 nM
Compound: Cc1nc2cccc3c2nc1N[C@H](C)/C=C\C[C@H]1CNC(=O)c2cc-3[nH]c21
- Activity [4]: < 10%
- Activity (Mus musculus): 66%

From ChEMBL document CHEMBL3808325, “Discovery and Optimization of Macrocyclic Quinoxaline-pyrrolo-dihydropiperidinones as Potent Pim-1/2 Kinase Inhibitors” (ACS Med Chem Lett, 2016)
